pEC50: −log10 of the molar value. Active and inactive are the calls of the source. The calls are words filed in the database; no cut-off is given here.

The results in this text go back to ChEMBL document CHEMBL1140581, “Structure-activity relationship study of [1,2,3]thiadiazole necroptosis inhibitors” (Bioorg Med Chem Lett, 2007).

In assay [1] the test system is Jurkat. In words: Inhibition of TNF-alpha-induced necroptosis in FADD-deficient human Jurkat T cells after 24 hrs. It counts as functional, cell-based. The method in brief: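 FADD-deficient human Jurkat T cells at 5×10^5 cells/mL, 24 h at 37 °C, 5% CO2, with 10 ng/mL human TNF-α plus compound at eleven concentrations (0.030–100 μM), each in duplicate. DMSO stocks diluted in DMSO; final DMSO 0.5%. Viability by luminescent ATP assay (CellTiter-Glo), expressed as signal with TNF-α plus compound over signal with compound alone. EC50 from the dose series.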

In assay [2] the test system is L929. The assay is described as follows: Inhibition of TNF-alpha-induced necroptosis in […] assessed as cell viability at 30 uM after 24 hrs by ATP-based assessement method. It counts as functional. Summed up: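 L929 cells given 10 ng/mL human TNF-α for 24 h with compound at 30 μM. ATP-based viability, normalized to compound-only cells without stimulus (100%). N = 2, standard deviation.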

The test system of assay [3] is L929. The assay is described as follows: Inhibition of zVAD-induced necroptosis in […] assessed as cell viability at 30 uM after 24 hrs by ATP-based assessement method. The class given is functional. Summed up:
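L929 cells treated 24 h with 100 μM zVAD.fmk as the necroptotic stimulus, compound at 30 μM. ATP-based viability, normalized to compound-only cells without stimulus (100%). N = 2, standard deviation.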

Assay [4] concerns Jurkat. The assay is described as follows: Inhibition of TNF-alpha-induced necroptosis in FADD-deficient human Jurkat T cells assessed as cell viability at 30 uM after 24 hrs by ATP-based assessement method. It counts as functional. The method in brief: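 FADD-deficient Jurkat cells exposed 24 h to 10 ng/mL human TNF-α with compound at 30 μM. Viability by ATP-based luminescence, normalized to cells given compound without the necroptotic stimulus (set as 100%). N = 2, standard deviation.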

A further assay concerns Fibroblast. The assay is described as follows: Inhibition of TNFalpha and zVAD-induced necroptosis in SV40-transformed mouse adult lung fibroblasts assessed as cell viability at 30 uM after 24 hrs by ATP-based assessement method. The class given is functional. The method in brief:
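SV40-transformed mouse adult lung fibroblasts stimulated 24 h with 10 ng/mL human TNF-α plus 100 μM zVAD.fmk, compound at 30 μM. ATP-based viability, normalized to compound-treated cells without stimulus (100%). N = 2, standard deviation.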

In the assay on Jurkat [1], `Cc1nc(C)c(C(=O)NCc2c(F)cccc2Cl)s1` had a pEC50 of less than 4.00.

Turning to `Cc1ccsc1C(=O)NCc1c(F)cccc1Cl`, the pEC50 in the assay on Jurkat [1] is 5.15.

In the assay with Jurkat [1], `CCCCC(NC(=O)c1snnc1C1CC1)c1c(F)cccc1Cl` (stereo not given) showed a pEC50 of less than 4.00.

In turn, `O=C(NCCc1c(F)cccc1Cl)c1snnc1C1CC1` showed a pEC50 in the assay on Jurkat [1] of 4.57.

`C[C@@H](NC(=O)c1snnc1C1CC1)c1c(F)cccc1Cl` gave a pEC50 in the assay with Jurkat [1] of less than 4.00.

In the case of `Cc1nnsc1C(=O)N(C)Cc1c(F)cccc1Cl`, the pEC50 with Jurkat [1] was 4.96.

In the case of `Cc1csc(C(=O)NCc2c(F)cccc2Cl)c1Cl`, the pEC50 with Jurkat [1] was 5.41. Against the preceding molecule, the pEC50 is 0.45 log units higher.

`O=C(NCc1c(F)ccc(F)c1Cl)c1snnc1C1CC1`: the pEC50 in the assay with Jurkat [1] was 6.28.

Turning to `O=C(NC(c1ccccc1)c1c(F)cccc1Cl)c1snnc1C1CC1` (stereo not given), the pEC50 with Jurkat [1] was less than 4.00.

`O=C(NCc1c(F)cccc1Cl)c1cccs1` showed a pEC50 with Jurkat [1] of 5.03.

`Cc1cccc(Cl)c1CNC(=O)c1snnc1C1CC1`: the pEC50 in the assay on Jurkat [1] is 5.00. This pEC50 and that of the molecule before are within 0.2 log units of each other.

Take `Cc1ncoc1C(=O)NCc1c(F)cccc1Cl`: in the assay with Jurkat [1], the pEC50 was less than 4.00.

In the case of `Cc1nnccc1C(=O)NCc1c(F)cccc1Cl`, the pEC50 with Jurkat [1] was less than 4.00.

Regarding `O=C(NCc1ccccc1F)c1snnc1C1CC1`, the pEC50 with Jurkat [1] is 5.82.

With `Cc1c(S(=O)(=O)c2ccc(Cl)cc2)csc1C(=O)NCc1c(F)cccc1Cl`, the negative-log EC50 (pEC50) with Jurkat [1] is less than 4.00.

For `CC(C)c1nnsc1C(=O)NCc1c(F)cccc1Cl`, the pEC50 in the assay with Jurkat [1] was 6.24.

As to `O=C(NCc1ncccc1F)c1snnc1C1CC1`, the pEC50 in the assay with Jurkat [1] is 5.02. Against the preceding molecule, the pEC50 is 1.22 log units lower.

`COc1ccccc1CNC(=O)c1snnc1C` had a pEC50 in the assay on Jurkat [1] of less than 4.00.

Regarding `CN(Cc1c(F)cccc1Cl)C(=O)c1snnc1C1CC1`, the pEC50 with Jurkat [1] was 4.80.

Regarding `Cc1ccccc1CNC(=O)c1snnc1C`, the pEC50 with Jurkat [1] was 4.57.

As for `C[C@H](NC(=O)c1snnc1C1CC1)c1c(F)cccc1Cl`, the result in the assay on L929 [2], with Jurkat [4] and with Fibroblast was Active. Moreover, the result with L929 [3] was inactive. The molecule further had a pEC50 with Jurkat [1] of 6.55.

For `Cc1c(Br)csc1C(=O)NCc1c(F)cccc1Cl`, in the assay with Jurkat [1], the pEC50 was 5.89.

Take `O=C(NCc1c(F)cccc1C(F)(F)F)c1snnc1C1CC1`: the pEC50 with Jurkat [1] is less than 4.00.

In the assay with Jurkat [1], `O=C(NCc1cccc2ccccc12)c1snnc1C1CC1` gave a pEC50 of less than 4.00.

In turn, `Cc1ccc(C(=O)NCc2c(F)cccc2Cl)s1` gave a pEC50 in the assay on Jurkat [1] of 5.41.

On to `Cc1c(C#N)csc1C(=O)NCc1c(F)cccc1Cl`, for which, in the assay on Jurkat [1], the pEC50 was 5.92.

Consider `Cc1ccoc1C(=O)NCc1c(F)cccc1Cl`, for which, in the assay on Jurkat [1], the pEC50 is 4.89.

In turn, `CCOc1ccsc1C(=O)NCc1c(F)cccc1Cl` gave a pEC50 with Jurkat [1] of less than 4.00.

The molecule `O=C(NC(=O)c1c(F)cccc1Cl)c1snnc1C1CC1` showed a negative logarithm of the EC50 (pEC50) with Jurkat [1] of less than 4.00.

In the assay with Jurkat [1], `Fc1cccc(Cl)c1CNCc1snnc1C1CC1` showed a pEC50 of less than 4.00.

For `O=C(NCc1c(F)cccc1Cl)c1sccc1Cl`, the pEC50 in the assay on Jurkat [1] is 5.02.

Molecule `O=C(NCc1c(F)cccc1Cl)c1sccc1C1CC1` gave a pEC50 in the assay with Jurkat [1] of 5.29.

In the assay on Jurkat [1], `CCCc1nnsc1C(=O)NCc1c(F)cccc1Cl` showed a pEC50 of 5.39.

In the case of `CN1C(=O)N[C@H](Cc2c[nH]c3c(Cl)cccc23)C1=O`, the result with L929 [2], in the assay with L929 [3], with Jurkat [4] and with Fibroblast was Active.

Regarding `O=C(NCc1c(Cl)cccc1Oc1ccccc1)c1snnc1C1CC1`, the pEC50 with Jurkat [1] was less than 4.00.

Consider `Cc1ccsc1C(=O)NC(C)c1c(F)cccc1Cl` (stereo not given), for which the pEC50 in the assay with Jurkat [1] is 5.41.

In the assay with Jurkat [1], `Cc1nnsc1C(=O)NCc1c(F)cccc1Cl` gave a pEC50 of 6.00.

The molecule `Cc1nc(-c2ccc(Cl)cc2)sc1C(=O)NCc1c(F)cccc1Cl` gave a pEC50 in the assay on Jurkat [1] of less than 4.00.

`O=C(NCc1c(F)cccc1F)c1snnc1C1CC1` gave a pEC50 in the assay with Jurkat [1] of 5.82.

For the molecule `COc1ccc([C@H]2C3CCc4ccc(OC)cc4C3=NN2C(C)=O)cc1` (stereo not given in full), the outcome in the assay on L929 [2] and with Jurkat [4] was Active. Moreover, in the assay on L929 [3], the result was inactive.

The molecule `Cc1ncsc1C(=O)NCc1c(F)cccc1Cl` had a negative-log EC50 (pEC50) in the assay on Jurkat [1] of 4.70.

As to `Cc1csc(C(=O)NCc2c(F)cccc2Cl)c1`, the pEC50 in the assay with Jurkat [1] was 5.43.

`O=C(NCc1c(F)cccc1Cl)c1snnc1C1CCC1` showed a pEC50 in the assay on Jurkat [1] of 6.22.

In the assay with Jurkat [1], `N#Cc1cccc(Cl)c1CNC(=O)c1snnc1C1CC1` showed a pEC50 of less than 4.00.

`O=C(NCc1c(F)cccc1Cl)c1snnc1C1CC1`: in the assay on Jurkat [1], the pEC50 is 6.30.

In the assay with Jurkat [1], `O=C(NCc1c(F)cccc1Cl)c1snnc1C1CCCCC1` had a pEC50 of 5.22. Against the preceding molecule, the pEC50 is 1.08 log units lower.

Molecule `O=C(NCc1c(F)ccc(Cl)c1F)c1snnc1C1CC1` gave a negative logarithm of the EC50 (pEC50) with Jurkat [1] of 6.74.

As for `O=C(NCc1c(F)cccc1Cl)c1snnc1C1CCCC1`, the pEC50 in the assay on Jurkat [1] was 5.72.

As to `CC(C)(NC(=O)c1snnc1C1CC1)c1c(F)cccc1Cl`, the pEC50 in the assay on Jurkat [1] was less than 4.00.

For `O=C(NCc1c(Cl)cccc1Cl)c1snnc1C1CC1`, the pEC50 in the assay on Jurkat [1] is 5.22.

In the assay on Jurkat [1], `Cc1nnsc1C(=O)NCc1c(F)cccc1F` gave a pEC50 of 5.46. This pEC50 lies 0.24 log units higher than the previous one.

In the assay on Jurkat [1], `O=C(Nc1c(F)cccc1F)c1snnc1C1CC1` gave a pEC50 of less than 4.00.

The molecule `O=C(NCc1ccccn1)c1snnc1C1CC1` had a pEC50 in the assay with Jurkat [1] of 4.40.

Regarding `O=C(NCc1c(F)cccc1Cl)c1snnc1-c1ccccc1`, the pEC50 in the assay on Jurkat [1] was less than 4.00.

Consider `CC(C)(C)c1nnsc1C(=O)NCc1c(F)cccc1Cl`, for which the pEC50 in the assay on Jurkat [1] is 4.74.

Molecule `CC(NC(=O)c1snnc1C1CC1)c1c(F)cccc1Cl` (stereo not given) had a pEC50 with Jurkat [1] of 6.40. This pEC50 is 1.66 log units higher than that of the molecule before.
